Holding throughout (format): functional
Assay [1] in a line: Antiproliferative activity against human MIAPaCa2 cells after 48 hrs by SRB assay. The settings on record: MIA PaCa-2, 48 h. Summed up:
(§1)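 SRB assay in ATCC-sourced cells grown in DMEM with 10% FBS and penicillin/streptomycin at 37 °C, 5% CO2. Cells were plated at densities set by doubling time and incubated 24 h before dosing. Compounds (DMSO 10 mM stock diluted in medium) were tested at 0.01, 0.1, 1, 10 and 100 µM with 48 h continuous exposure. Cells were fixed in cold 10% TCA and stained with 0.057% SRB; OD was read at 510 nm. GI50 was derived from time-zero, control and test absorbances and reported as the mean of three independent experiments.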
For orientation: In SRB staining, fixed cells bind dye roughly in proportion to their protein.

Assay [2] in a line: Antiproliferative activity against human MCF7 cells after 48 hrs by SRB assay. The settings on record: MCF7, 48 h. Summed up: as §1
Assay [3] is described as follows: Antiproliferative activity against human HeLa cells after 48 hrs by SRB assay. Summed up:
as §1

By GI50 is commonly meant the concentration that inhibits growth by half. Read a high GI50 as less potent growth inhibition. Consider `COc1ccc(-c2nn(-c3ccccc3)cc2C(=O)NCc2cn(Cc3ccc(OC)c(OC)c3)nn2)cc1`, for which the values for the GI50 in assay [1], in assay [2] and in assay [3] were 16.3 µM, above 100 µM and 0.8 µM, respectively.
On the same counts, the results for `O=C(NCc1cn(Cc2ccc(Cl)cc2)nn1)c1cn(-c2ccccc2)nc1-c1ccccc1` are 8.7 µM, above 100 µM and 0.6 µM.
The matching figures for `COc1ccc(Cn2cc(CNC(=O)c3cn(-c4ccccc4)nc3-c3ccccc3)nn2)cc1OC`: 8.2 µM, 12.6 µM and 10.8 µM.
On to `COc1cc(Cn2cc(CNC(=O)c3cn(-c4ccccc4)nc3-c3ccc(F)cc3)nn2)cc(OC)c1`, for which the values for the GI50 in assay [1], in assay [2] and in assay [3] were 0.19 µM, 2.5 µM and 0.36 µM, respectively.
As for `O=C(NCc1cn(Cc2ccc(F)cc2)nn1)c1cn(-c2ccccc2)nc1-c1ccc(Cl)cc1`, the GI50 is 1.99 µM in assay [1], 0.57 µM in assay [2] and 2.8 µM in assay [3].
The matching figures for `COc1cc(Cn2cc(CNC(=O)c3cn(-c4ccccc4)nc3-c3ccc(F)cc3)nn2)cc(OC)c1OC`: 5.2 µM, 4.3 µM and 2.1 µM.
Consider `COc1cc(Cn2cc(CNC(=O)c3cn(-c4ccccc4)nc3-c3ccc(Cl)cc3)nn2)cc(OC)c1OC`, for which the GI50 in assay [1] was determined as 3.5 µM; in assay [2], 2.5 µM; in assay [3], 0.1 µM.
Take `COc1ccc(Cn2cc(CNC(=O)c3cn(-c4ccccc4)nc3-c3ccc(F)cc3)nn2)cc1`: the GI50 in assay [1] is 3.7 µM; in assay [2] it was 0.65 µM; in assay [3], 0.87 µM.
On the same counts, the results for `O=C(NCc1cn(Cc2ccc(F)cc2)nn1)c1cn(-c2ccccc2)nc1-c1ccc(F)cc1` are 14.3 µM, 55.3 µM and 1.2 µM.
On the same counts, the results for `COc1ccc(Cn2cc(CNC(=O)c3cn(-c4ccccc4)nc3-c3ccc(Cl)cc3)nn2)cc1OC` are 9.4 µM, above 100 µM and 0.2 µM.
On the same counts, the results for `O=C(NCc1cn(Cc2ccc(C(F)(F)F)cc2)nn1)c1cn(-c2ccccc2)nc1-c1ccc(Cl)cc1` are 1.1 µM, 4.9 µM and 1.9 µM.
Regarding `O=C(NCc1cn(Cc2ccc(C(F)(F)F)cc2)nn1)c1cn(-c2ccccc2)nc1-c1ccc(F)cc1`, the GI50 in assay [1] was found to be 0.76 µM; in assay [2] it was 0.81 µM; in assay [3] it was 0.25 µM.
With `COc1ccc(Cn2cc(CNC(=O)c3cn(-c4ccccc4)nc3-c3ccc(F)cc3)nn2)cc1OC`, the results for the GI50 in assay [1], in assay [2] and in assay [3] were above 100 µM, above 100 µM and 0.2 µM, respectively.
For `COc1ccc(Cn2cc(CNC(=O)c3cn(-c4ccccc4)nc3-c3ccc(Cl)cc3)nn2)cc1`, the results for the GI50 in assay [1], in assay [2] and in assay [3] were 0.29 µM, 8 µM and 1.4 µM, respectively.
The matching figures for `COc1ccc(Cn2cc(CNC(=O)c3cn(-c4ccccc4)nc3-c3ccc(OC)cc3)nn2)cc1`: 2.5 µM, 22.9 µM and 0.45 µM.
On the same counts, the results for `COc1cc(Cn2cc(CNC(=O)c3cn(-c4ccccc4)nc3-c3ccccc3)nn2)cc(OC)c1OC` are 1 µM, above 100 µM and above 100 µM.
On the same counts, the results for `O=C(NCc1cn(Cc2ccc(F)cc2)nn1)c1cn(-c2ccccc2)nc1-c1ccccc1` are 9.6 µM, 7 µM and 1.6 µM.
As to `O=C(NCc1cn(Cc2ccc(C(F)(F)F)cc2)nn1)c1cn(-c2ccccc2)nc1-c1ccccc1`, the GI50 in assay [1] was determined as 17.7 µM; in assay [2], 0.84 µM; in assay [3] it was 1.6 µM.
The matching figures for `COc1ccc(-c2nn(-c3ccccc3)cc2C(=O)NCc2cn(Cc3cc(OC)cc(OC)c3)nn2)cc1`: 5.8 µM, 0.7 µM and 12.4 µM.

(Values after ChEMBL document CHEMBL3865795, “Design, synthesis and biological evaluation of N-((1-benzyl-1H-1,2,3-triazol-4-yl)methyl)-1,3-diphenyl-1H-pyrazole-4-carboxamides as CDK1/Cdc2 inhibitors” (2016).)
